Test results: ChEMBL document CHEMBL4680091, “Discovery of Novel Spiro[3H-indole-3,2'-pyrrolidin]-2(1H)-one Compounds as Chemically Stable and Orally Active Inhibitors of the MDM2-p53 Interaction” (J Med Chem, 2016)
pIC50: −log10 of the molar value.

Tests used:
[1] = biological target: Tumour suppressor p53/oncoprotein Mdm2 (Homo sapiens, UniProt Q00987); assay: Inhibition of GST-tagged MDM2 (amino acids 17 to 111 residues)/p53 (unknown origin) interaction incubated for 15 mins by; assay type: protein assay
SJSA-1 = assay: Antiproliferative activity against human SJSA-1 cells expression wild type p53 incubated for 3 days by Alamar Blue dye based assay; assay type: functional, cell-based; conditions: SJSA-1, 72 h
SK-OV-3 = assay: Antiproliferative activity against human SK-OV-3 cells expression p53 mutant incubated for 3 days by Alamar Blue dye based assay; assay type: functional, cell-based; conditions: SK-OV-3, 72 h
How it was run: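 p53-mutant SK-OV-3 cells were used in a growth/proliferation assay, with compounds tested up to 25 μM.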

[2] = AUC (0 to 24 hrs) in NMRI mouse at 50 mg/kg, po; assay type: ADME, organism-based; parameters: time < 24 hr, route oral, dose 50 mg/kg; conditions: in vivo
How it was run: (§1)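 Non-tumor-bearing female NMRI nude mice were given a single dose by one of two routes. The iv arm received 5 mg/kg as a bolus in 25% HP-B-CD. The po arm received 50 mg/kg in 0.5% Natrosol (pH 7-8, NaOH titrated). Both used 10 ml/kg. Plasma levels were measured by LC/MS/MS, n=3 per dose group. Parameters came from non-compartmental analysis, with AUC0-24h by linear trapezoidal interpolation.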

[3] = Cmax in NMRI mouse at 50 mg/kg, po; assay type: ADME, organism-based; parameters: route oral, dose 50 mg/kg; conditions: in vivo; how it was run: as §1
[4] = Clearance in NMRI mouse at 5 mg/kg, iv; assay type: ADME, organism-based; conditions: in vivo; how it was run: as §1
[5] = Volume of distribution at steady state in NMRI mouse at 5 mg/kg, iv; assay type: ADME, organism-based; conditions: in vivo, read-out: Vdss; how it was run: as §1
[6] = Oral bio availability in NMRI mouse at 50 mg/kg; assay type: ADME, organism-based; conditions: in vivo; how it was run: as §1

Chain of Tumour suppressor p53/oncoprotein Mdm2 (P04637 whole entry, the tested form may be a part): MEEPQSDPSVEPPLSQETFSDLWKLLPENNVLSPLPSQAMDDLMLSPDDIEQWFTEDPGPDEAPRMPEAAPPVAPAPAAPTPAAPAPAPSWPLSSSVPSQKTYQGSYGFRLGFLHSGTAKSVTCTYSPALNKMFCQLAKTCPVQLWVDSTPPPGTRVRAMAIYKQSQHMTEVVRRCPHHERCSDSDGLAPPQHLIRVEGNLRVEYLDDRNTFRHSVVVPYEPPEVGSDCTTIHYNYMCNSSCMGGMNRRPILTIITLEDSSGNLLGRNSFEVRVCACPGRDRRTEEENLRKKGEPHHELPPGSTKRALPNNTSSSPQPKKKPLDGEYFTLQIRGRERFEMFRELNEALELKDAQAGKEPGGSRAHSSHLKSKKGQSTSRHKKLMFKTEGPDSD
Chain of Tumour suppressor p53/oncoprotein Mdm2 (Q00987 whole entry, the tested form may be a part): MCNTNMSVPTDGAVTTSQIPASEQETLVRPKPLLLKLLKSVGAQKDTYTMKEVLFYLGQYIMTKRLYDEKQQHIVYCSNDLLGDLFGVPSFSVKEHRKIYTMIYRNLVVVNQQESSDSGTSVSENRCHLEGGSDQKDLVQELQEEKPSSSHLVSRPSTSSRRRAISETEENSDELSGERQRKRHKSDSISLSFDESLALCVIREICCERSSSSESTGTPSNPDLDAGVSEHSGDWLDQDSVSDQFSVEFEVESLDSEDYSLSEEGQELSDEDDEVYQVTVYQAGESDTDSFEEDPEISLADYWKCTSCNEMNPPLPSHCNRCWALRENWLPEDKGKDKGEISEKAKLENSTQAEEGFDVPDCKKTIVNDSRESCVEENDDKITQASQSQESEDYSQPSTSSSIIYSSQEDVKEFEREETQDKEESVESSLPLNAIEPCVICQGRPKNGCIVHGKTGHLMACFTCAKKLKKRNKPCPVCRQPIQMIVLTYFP

pIC50 [1]	SMILES	further results
7.09	COC(=O)c1ccc([C@H]2C[C@H]3[C@@H](N2)[C@H](c2cccc(Cl)c2F)[C@]2(C(=O)Nc4cc(Cl)ccc42)N3CC2CC2)cc1	–
6.86	O=C1Nc2cc(Cl)ccc2[C@@]12[C@@H](c1cccc(Cl)c1F)[C@@H]1NCC[C@@H]1N2CC1CC1	pIC50 (SJSA-1): 5.58; pIC50 (SK-OV-3): < 4.60
–	CCOc1cccc(CN2[C@H]3C[C@H](c4ccc(C(=O)O)cc4)N[C@H]3[C@H](c3cccc(Cl)c3F)[C@]23C(=O)Nc2cc(Cl)ccc23)c1	pIC50 (SJSA-1): 7.17; pIC50 (SK-OV-3): < 4.60; AUC(0-t) at 24 h [2]: 8 µM·h; Cmax [3]: 3.4 µM; clearance [4]: 23.2 mL/min/kg; Vd [5]: 1 L/kg; bioavailability [6]: 13%
4.81	O=C1Nc2cc(Cl)ccc2[C@]12N[C@@H](Cc1ccccc1)[C@@H]([N+](=O)[O-])[C@@H]2c1cccc(Cl)c1 (racemic)	–
4.44	O=C1Nc2cc(Cl)ccc2[C@]12NC[C@@H]([N+](=O)[O-])[C@@H]2c1cccc(Cl)c1 (racemic)	–
4.61	CSC[C@@H]1N[C@@]2(C(=O)Nc3cc(Cl)ccc32)[C@@H](c2cccc(Cl)c2)[C@@H]1[N+](=O)[O-] (racemic)	–
4.44	O=C1Nc2cc(Cl)ccc2[C@]12CNC[C@@H]2c1cccc(Cl)c1 (racemic)	–
6.80	C[C@H]1[C@@H](N)[C@H](c2cccc(Cl)c2F)[C@]2(C(=O)Nc3cc(Cl)ccc32)N1CC1CC1	pIC50 (SJSA-1): 5.53; pIC50 (SK-OV-3): < 4.60
4.80	O=C(O)CC[C@@H]1N[C@@]2(C(=O)Nc3cc(Cl)ccc32)[C@@H](c2cccc(Cl)c2)[C@@H]1[N+](=O)[O-] (racemic)	–
4.74	NC(=O)c1cccc(C[C@@H]2N[C@@]3(C(=O)Nc4cc(Cl)ccc43)[C@@H](c3cccc(Cl)c3)[C@@H]2[N+](=O)[O-])c1 (racemic)	–
6.67	CC(=O)N1CC[C@H]2[C@@H]1[C@H](c1cccc(Cl)c1F)[C@]1(C(=O)Nc3cc(Cl)ccc31)N2CC1CC1 (racemic)	–
4.51	O=C1Nc2cc(Cl)ccc2[C@]12N[C@@H](CO)[C@@H]([N+](=O)[O-])[C@@H]2c1cccc(Cl)c1 (racemic)	–
7.21	C[C@H]1[C@@H](NCC(=O)O)[C@H](c2cccc(Cl)c2F)[C@]2(C(=O)Nc3cc(Cl)ccc32)N1CC1CC1	pIC50 (SJSA-1): 5.54; pIC50 (SK-OV-3): < 4.60
5.69	CC(C)CCN1[C@@H](Cn2cncn2)[C@@H](N)[C@H](c2cccc(Cl)c2)[C@]12C(=O)Nc1cc(Cl)ccc12 (racemic)	–
4.87	NC(=O)CC[C@@H]1N[C@@]2(C(=O)Nc3cc(Cl)ccc32)[C@@H](c2cccc(Cl)c2)[C@@H]1[N+](=O)[O-] (racemic)	–
4.40	C[C@@H]1N[C@@]2(C(=O)Nc3cc(Cl)ccc32)[C@@H](c2cccc(Cl)c2)[C@@H]1[N+](=O)[O-] (racemic)	–
5.26	O=C1Nc2cc(Cl)ccc2[C@]12N[C@@H](Cn1cncn1)[C@@H]([N+](=O)[O-])[C@@H]2c1cccc(Cl)c1 (racemic)	–
